Values after ≈ are worked out from the molar mass of the structure shown.
Assays:
[1] = tested on: Human immunodeficiency virus 1; assay: Antiviral activity against HIV1 infected human CEM-SS cells; type: functional, organism-based; details: Human immunodeficiency virus 1, CEM-SS
[2] = Cytotoxicity against human CEM-SS cells; type: cell-based
[3] = tested on: Human immunodeficiency virus 1; assay: Antiviral activity against HIV1 infected human MT4 cells; type: functional, organism-based; details: Human immunodeficiency virus 1, MT4
[4] = Cytotoxicity against human MT4 cells; type: cell-based
[5] = tested on: Human immunodeficiency virus 1; assay: Antiviral activity against HIV1 infected human thymidine kinase-deficient CEM cells; type: functional, organism-based; details: Human immunodeficiency virus 1, CCRF-CEM
[6] = Cytotoxicity against human thymidine kinase-deficient CEM cells; type: cell-based, CCRF-CEM
[7] = Lipophilicity, log P of the compound; type: physicochemical; details: octanol/water
In short: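 Log P values were calculated with software, not measured experimentally.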

[8] = Stability in human CEM-SS cell culture medium; type: ADME, cell-based
In short: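 Compound at an initial 50 µM was incubated in culture medium of 90% RPMI 1640 plus 10% fetal calf serum, heat-inactivated 30 min at 56 °C. Analysis was by on-line ISRP-cleaning HPLC (0–80% acetonitrile in 20 mM TEAA pH 6.9, 267 nm) with HPLC/MS or co-injection identification. Half-lives came from pseudo-first-order exponential fits. Mean of three experiments.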

[9] = Stability in human CEM-SS cell extracts; type: ADME, cell-based
In short: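 CEM-SS cell extracts were incubated with compound at an initial 50 µM. Samples were analysed by on-line ISRP-cleaning HPLC (0–80% acetonitrile gradient in 20 mM TEAA pH 6.9, detection 267 nm), with metabolites identified by HPLC/MS or co-injection. Half-lives came from pseudo-first-order mono- or polyexponential regression. Mean of three experiments.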

[10] = Aqueous solubility of the compound; type: physicochemical
[11] = Chemical stability in water at pH 6.8; type: physicochemical
In short: (§1)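 Compound at an initial 50 µM was incubated in water (pH 6.8) or RPMI 1640 (pH 7.5). Samples were analysed by on-line ISRP-cleaning HPLC: TEAA 20 mM pH 6.9 wash, then 0–80% acetonitrile gradient, UV 267 nm. Products were identified by HPLC/MS or co-injection. Half-lives came from pseudo-first-order mono- or polyexponential fits of peak areas. Mean of two experiments.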

[12] = Chemical stability in RPMI1640 medium at pH 7.5; type: physicochemical; in short: as §1

| Structure (SMILES) | EC50 [1] [nM] | CC50 [2] [nM] | EC50 [3] [nM] | CC50 [4] [nM] | EC50 [5] [nM] | CC50 [6] [nM] | logP [7] | half-life [8] [h] | half-life [9] [h] | solubility [10] [µg/mL] | half-life [11] [h] | half-life [12] [h] | logP ([7]; read-out: logP) |
| --- | --- | --- | --- | --- | --- | --- | --- | --- | --- | --- | --- | --- | --- |
| Cc1cn([C@H]2C[C@H](N=[N+]=[N-])[C@@H](CO)O2)c(=O)[nH]c1=O [ZIDOVUDINE] | 3 | > 100000 | 15 | > 100000 | > 100000 | > 100000 | – | – | – | – | – | – | – |
| Cc1cn([C@H]2C[C@H](N=[N+]=[N-])[C@@H](COP(=O)(OCCSC(=O)C(C)(C)C)Oc3ccccc3)O2)c(=O)[nH]c1=O (stereo partly specified) | 15 | > 10000 | 810 | > 10000 | 450 | > 10000 | 2 | 607 | 1.5 | 57 (≈ 0.1 mM) | – | – | – |
| Cc1cn([C@H]2C[C@H](N=[N+]=[N-])[C@@H](COP(=O)(OCCSC(=O)C(C)(C)NC(=O)OC(C)(C)C)Oc3ccccc3)O2)c(=O)[nH]c1=O (stereo partly specified) | – | – | – | – | – | – | – | 338 | 40.8 | – | > 480 | > 288 | – |
| Cc1cn([C@H]2C[C@H](N=[N+]=[N-])[C@@H](COP(=O)(OCCSC(=O)C(C)(C)N)Oc3ccccc3)O2)c(=O)[nH]c1=O (stereo partly specified) | 9 | > 120000 | 54 | > 120000 | 90000 | > 120000 | – | < 0.0167 | 0.133 | – | > 144 | 0.1 | 2 |
| Cc1cn([C@H]2C[C@H](N=[N+]=[N-])[C@@H](COP(=O)(OCCSC(=O)[C@@H](N)C(C)C)Oc3ccccc3)O2)c(=O)[nH]c1=O (stereo partly specified) | 1 | > 120000 | 4 | > 120000 | 81000 | > 120000 | – | < 0.0167 | < 0.0167 | – | 1820 | < 0.0167 | 2 |
| Cc1cn([C@H]2C[C@H](N=[N+]=[N-])[C@@H](COP(=O)(OCCSC(=O)C(C)(C)CO)Oc3ccccc3)O2)c(=O)[nH]c1=O (stereo partly specified) | 6 | > 130000 | 30 | > 130000 | 3900 | > 130000 | – | 331 | 14.8 | 6640 (≈ 11.4 mM) | – | – | 2 |
| Cc1cn([C@H]2C[C@H](N=[N+]=[N-])[C@@H](COP(=O)(OCCSC(=O)C(C)(CO)CO)Oc3ccccc3)O2)c(=O)[nH]c1=O (stereo partly specified) | 12 | > 150000 | 74 | > 150000 | > 100000 | > 150000 | – | 211 | 178 | 60600 (≈ 101 mM) | – | – | 2 |
| Cc1cn([C@H]2C[C@H](N=[N+]=[N-])[C@@H](COP(=O)(OCCSC(=O)[C@@H](NC(=O)OC(C)(C)C)C(C)C)Oc3ccccc3)O2)c(=O)[nH]c1=O (stereo partly specified) | – | – | – | – | – | – | – | 197 | 106 | – | > 960 | > 216 | – |

Reference: ChEMBL document CHEMBL1155793, “Phenyl phosphotriester derivatives of AZT: variations upon the SATE moiety” (Bioorg Med Chem, 2008)
